Target: Myc-tagged Akt1 (Homo sapiens, UniProt P31749)
Type: biochemical
Conditions: at 5 µM, immunoblot
Outline: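 HEK293 cells transfected with Myc-tagged Akt1; the kinase was immunoprecipitated with anti-Myc antibody. The immobilized enzyme was incubated with a GSK3β fusion protein substrate, with or without test compound. Phospho-GSK3β was detected by immunoblot, and an approximate IC50 was estimated from the blots.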

Sequence of Myc-tagged Akt1 (P31749 whole entry): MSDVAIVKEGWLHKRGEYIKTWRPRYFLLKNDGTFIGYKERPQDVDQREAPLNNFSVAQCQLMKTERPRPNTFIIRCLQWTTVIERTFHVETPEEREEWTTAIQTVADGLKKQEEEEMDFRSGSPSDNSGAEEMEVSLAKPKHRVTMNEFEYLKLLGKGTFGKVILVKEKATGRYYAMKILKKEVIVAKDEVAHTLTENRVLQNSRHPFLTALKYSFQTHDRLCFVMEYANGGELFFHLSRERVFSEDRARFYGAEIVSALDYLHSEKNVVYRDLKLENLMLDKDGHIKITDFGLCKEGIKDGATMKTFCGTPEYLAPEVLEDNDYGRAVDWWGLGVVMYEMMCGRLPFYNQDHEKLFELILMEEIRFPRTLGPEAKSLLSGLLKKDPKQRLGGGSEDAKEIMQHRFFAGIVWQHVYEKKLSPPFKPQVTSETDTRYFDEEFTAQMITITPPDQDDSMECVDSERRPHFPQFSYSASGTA

- phosphorylation of GSK3β: completely blocks
Structure (SMILES): NC1(c2ccc(-c3nc4ccn5c(=O)[nH]nc5c4cc3-c3ccccc3)cc2)CCC1 [MK2206]

From paper PMC4176526 (Bioorganic & medicinal chemistry letters, 2014)
